From publication PMC10519257 (Journal of Enzyme Inhibition and Medicinal Chemistry, 2023)
Ends that are not written are not given here.

Experiments:
Serum stability = type: in vitro ADME, human
Procedure, shortened: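 Test compound in water (1 mg/mL stock) diluted to 0.1 mg/mL in phosphate buffer pH 7.2, then added to serum from one 40th-week pregnant donor (oxytocinase-rich) and incubated at 37 °C with a reference peptide as internal standard. Aliquots at 1, 3, 5, 20, 24, 48 h were quenched in H2O/CH3CN (1:1) with 0.1% TFA, held 5 min at 0 °C and centrifuged.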

[1] = Stability in phosphate buffer pH 7.2; type: physicochemical
Procedure, shortened: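 Peptides were incubated at 37 °C in phosphate buffer at pH 7.2 without serum. Remaining peptide was sampled at 1, 3, 5, 20, 24 and 48 h and measured by RP-HPLC-MS.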

rat mammary gland = conditions: cited from earlier work
isolated uterus = conditions: rat isolated uterus; cited from earlier work

Compound	half-life (Serum stability; human, serum)	time after which not detectable by analytical RP-HPLC (Serum stability; woman serum at 40th week of pregnancy, 37 °C)	half-life [1]	contractile activity (rat mammary gland)	contractile activity (isolated uterus)
CC[C@H](C)[C@@H]1NC(=O)[C@H](Cc2ccc(O)cc2)NC(=O)[C@@H](N)CSSC[C@@H](C(=O)N2CCC[C@H]2C(=O)N[C@@H](CC(C)C)C(=O)NCC(N)=O)NC(=O)[C@H](CC(N)=O)NC(=O)[C@H](CCC(N)=O)NC1=O [OT, Oxytocin]	16 h	48 h	24 h	–	–
(1,6-di-alanine)-oxytocin (AYIQNAPLG; ends and bridges not checked; UniProt P01178 20-28, looked up, variant C1A C6A) [[Ala(1,6)]OT]	–	–	–	devoid of any contractile activity	devoid of any contractile activity
(1,6-di-serine)-oxytocin (SYIQNSPLG; ends and bridges not checked; UniProt P01178 20-28, looked up, variant C1S C6S) [[Ser(1,6)]OT]	–	–	–	devoid of any contractile activity	devoid of any contractile activity
